Type in all cases: functional, cell-based
A short description of assay [1]: Cytotoxicity against human EC109 cells after 72 hrs by SRB assay. As to conditions: ECa-109, 72 h. In outline: (§1)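 Cells in DMEM with 10% FBS and 1% penicillin/streptomycin; log-phase cells trypsinized and seeded at 5000 cells/well. DMSO stocks diluted 1000-fold in medium (<0.1% DMSO); final 100 down to 1.5625 μM in twofold steps, 72 h. Fixed with 50% TCA, stained 0.4% SRB, solubilized in 10 mM Tris base pH 10.5, OD 515 nm; IC50 calculated.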
For orientation: In SRB staining, fixed cells bind dye roughly in proportion to their protein.

Assay [2] can be described thus: Cytotoxicity against human EC9706 cells after 72 hrs by SRB assay. The note with it: EC9706, 72 h. In outline: as §1
In assay [3] the test system is MGC-803. The assay is described as follows: Cytotoxicity against human MGC803 cells after 72 hrs by SRB assay. As to conditions: MGC-803, 72 h. In short, it runs like this:
as §1

The subject of assay [4] is PC-3. The assay can be described thus: Cytotoxicity against human PC3 cells after 72 hrs by SRB assay. As to conditions: PC-3, 72 h. In outline:
as §1

Assay [5] concerns MGC-803. The assay is described as follows: Cytotoxicity against human L-NAC-pretreated MGC803 cells incubated 2 hr post-L-NAC addition measured after 72 hrs by SRB assay. In outline:
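MGC-803 cells in DMEM/10% FBS, seeded 5000 cells/well, preincubated with or without 5 mM L-NAC (ROS scavenger) for 2 h before compound addition. Compound final 100 to 1.5625 μM (twofold series, <0.1% DMSO), 72 h. SRB readout after TCA fixation, OD 515 nm; IC50 (50% cell death) calculated.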

The record followed here is ChEMBL document CHEMBL2157988, “Isolation, characterization and cytotoxic activity of benzophenone glucopyranosides from Mahkota Dewa (Phaleria macrocarpa (Scheff.) Boerl)” (Bioorg Med Chem Lett, 2012).

The source made the active and inactive calls. No cut-off for these calls is given here.

A word on the IC50: it is the concentration that inhibits the measured activity by half. On to `COc1cc(OC)c(C(=O)c2ccc(O)cc2)c(O[C@@H]2O[C@H](CO)[C@@H](O)[C@H](O)[C@H]2O)c1`, for which the IC50 in assay [1], in assay [2], in assay [3] and in assay [4] was above 100 µM throughout.
With `COc1cc(OC(=O)c2ccccc2)c(C(=O)c2ccc(OC(=O)c3ccccc3)cc2)c(O[C@@H]2O[C@H](COC(=O)c3ccccc3)[C@@H](OC(=O)c3ccccc3)[C@H](OC(=O)c3ccccc3)[C@H]2OC(=O)c2ccccc2)c1`, the 50% inhibitory concentration (IC50) in assay [1], in assay [2], in assay [3] and in assay [4] was above 100 µM in each case.
Regarding `CCCCOc1ccc(C(=O)c2c(OCCCC)cc(OC)cc2O[C@@H]2O[C@H](CO)[C@@H](O)[C@H](O)[C@H]2O)cc1`, the IC50 worked out at 29 µM in assay [1], 41.8 µM in assay [2], 49.2 µM in assay [3] and 32 µM in assay [4].
For the compound `CCCC(=O)OC[C@H]1O[C@@H](Oc2cc(OC)cc(OC(=O)CCC)c2C(=O)c2ccc(OC(=O)CCC)cc2)[C@H](OC(=O)CCC)[C@@H](OC(=O)CCC)[C@@H]1OC(=O)CCC`, the IC50 in assay [1], in assay [2], in assay [3] and in assay [4] was above 100 µM in each case.
Take `COc1cc(OCC2CO2)c(C(=O)c2ccc(OCC3CO3)cc2)c(O[C@@H]2O[C@H](CO)[C@@H](O)[C@H](O)[C@H]2O)c1` (stereo partly drawn): the half-maximal inhibitory concentration (IC50) in assay [1], in assay [2], in assay [3] and in assay [4] was above 100 µM in each case.
Regarding `COc1cc(OC(=O)c2ccc(Cl)cc2)c(C(=O)c2ccc(OC(=O)c3ccc(Cl)cc3)cc2)c(O[C@@H]2O[C@H](COC(=O)c3ccc(Cl)cc3)[C@@H](OC(=O)c3ccc(Cl)cc3)[C@H](OC(=O)c3ccc(Cl)cc3)[C@H]2OC(=O)c2ccc(Cl)cc2)c1`, the half-inhibitory concentration (IC50) in assay [1], in assay [2], in assay [3] and in assay [4] was above 100 µM throughout.
On to `COc1cc(OCCCN2CCCCC2)c(C(=O)c2ccc(OCc3ccccc3)cc2)c(OCc2ccccc2)c1`, for which the IC50 in assay [1] was determined as 5.14 µM; in assay [2] it was 4.97 µM; in assay [3], 3.12 µM; in assay [4], 3.47 µM. Moreover, the result in assay [5] was Active.
`COc1cc(OCc2ccccc2)c(C(=O)c2ccc(OCc3ccccc3)cc2)c(O[C@@H]2O[C@H](CO)[C@@H](O)[C@H](O)[C@H]2O)c1`: the 50% inhibitory concentration (IC50) worked out at 22.7 µM in assay [1], 41.1 µM in assay [2], 44.3 µM in assay [3] and 28.9 µM in assay [4].
In the same order, the values of `COc1cc(O)c(C(=O)c2ccc(O)cc2)c(O[C@@H]2O[C@H](CO)[C@@H](O)[C@H](O)[C@H]2O)c1` [MAHKOSIDE A] are above 100 µM, above 100 µM, above 100 µM and above 100 µM.
In the case of `COc1cc(O)c(C(=O)c2ccc(OCc3ccccc3)cc2)c(OCc2ccccc2)c1`, the concentration for half-maximal inhibition (IC50) in assay [1], in assay [2], in assay [3] and in assay [4] was above 100 µM in each case.
With `COc1cc(OCCCBr)c(C(=O)c2ccc(OCCCBr)cc2)c(O[C@@H]2O[C@H](CO)[C@@H](O)[C@H](O)[C@H]2O)c1`, the concentration for half-maximal inhibition (IC50) in assay [1] was determined as 23.1 µM; in assay [2] it was 31.3 µM; in assay [3], 53.8 µM; in assay [4], 40 µM.
As to `C=CCOc1ccc(C(=O)c2c(OCC=C)cc(OC)cc2O[C@@H]2O[C@H](CO)[C@@H](O)[C@H](O)[C@H]2O)cc1`, the 50% inhibitory concentration (IC50) in assay [1], in assay [2], in assay [3] and in assay [4] was above 100 µM throughout.
On to `COc1cccc(COc2ccc(C(=O)c3c(OCc4cccc(OC)c4)cc(OC)cc3O[C@@H]3O[C@H](CO)[C@@H](O)[C@H](O)[C@H]3O)cc2)c1`, for which the 50% inhibitory concentration (IC50) was found to be 12.3 µM in assay [1], 20.9 µM in assay [2], 18.4 µM in assay [3] and 6.92 µM in assay [4].
Take `COc1cc(OCCCBr)c(C(=O)c2ccc(OCc3ccccc3)cc2)c(OCc2ccccc2)c1`: the 50% inhibitory concentration (IC50) in assay [1], in assay [2], in assay [3] and in assay [4] was above 100 µM each time.
Turning to `COc1cc(O)c(C(=O)c2ccc(O)cc2)c(O[C@@H]2O[C@H](COC(C)=O)[C@@H](O)[C@H](O)[C@H]2O)c1` [MAHKOSIDE B], the IC50 in assay [1], in assay [2], in assay [3] and in assay [4] was above 100 µM throughout.
In the case of `COc1ccc(COc2ccc(C(=O)c3c(OCc4ccc(OC)cc4)cc(OC)cc3O[C@@H]3O[C@H](CO)[C@@H](O)[C@H](O)[C@H]3O)cc2)cc1`, the IC50 in assay [1] worked out at 17.1 µM; in assay [2] it was 20.5 µM; in assay [3] it was 28.2 µM; in assay [4] it was 11.7 µM.
As to `COc1cc(OC(C)=O)c(C(=O)c2ccc(OC(C)=O)cc2)c(O[C@@H]2O[C@H](COC(C)=O)[C@@H](OC(C)=O)[C@H](OC(C)=O)[C@H]2OC(C)=O)c1`, the concentration for half-maximal inhibition (IC50) came to 50.7 µM in assay [1], 86.1 µM in assay [2], 47.3 µM in assay [3] and 34.1 µM in assay [4].
`CCOc1ccc(C(=O)c2c(OCC)cc(OC)cc2O[C@@H]2O[C@H](CO)[C@@H](O)[C@H](O)[C@H]2O)cc1`: the IC50 in assay [1], in assay [2], in assay [3] and in assay [4] was above 100 µM in each case.
